Measured values reported in ChEMBL document CHEMBL1926556, “Synthesis and biological activities of 2-[(heteroaryl)methyl]imidazolines” (Bioorg Med Chem, 2012).

What was measured:
[1] = target: T1, Adrenergic receptor alpha-1 (Rattus norvegicus, UniProt P15823+P23944+P43140); test: Displacement of [3H]prazosin from adrenoceptor alpha1 in Sprague-Dawley rat brain after 45 mins by scintillation counting
T1 sequence (P15823 whole entry): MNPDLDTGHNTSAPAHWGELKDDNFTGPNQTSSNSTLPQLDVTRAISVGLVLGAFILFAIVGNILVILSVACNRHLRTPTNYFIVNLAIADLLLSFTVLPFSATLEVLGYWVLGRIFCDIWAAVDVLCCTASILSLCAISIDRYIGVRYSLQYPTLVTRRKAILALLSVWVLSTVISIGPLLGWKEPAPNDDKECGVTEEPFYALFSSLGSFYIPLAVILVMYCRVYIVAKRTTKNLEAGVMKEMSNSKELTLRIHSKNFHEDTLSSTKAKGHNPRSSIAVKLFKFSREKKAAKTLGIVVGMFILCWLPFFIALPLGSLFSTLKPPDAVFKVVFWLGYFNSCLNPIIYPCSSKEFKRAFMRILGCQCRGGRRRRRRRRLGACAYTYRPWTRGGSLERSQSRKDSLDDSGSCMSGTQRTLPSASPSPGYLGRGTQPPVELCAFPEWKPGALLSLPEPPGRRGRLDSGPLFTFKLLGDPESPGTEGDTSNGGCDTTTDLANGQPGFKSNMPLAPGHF
T1 sequence (P23944 whole entry): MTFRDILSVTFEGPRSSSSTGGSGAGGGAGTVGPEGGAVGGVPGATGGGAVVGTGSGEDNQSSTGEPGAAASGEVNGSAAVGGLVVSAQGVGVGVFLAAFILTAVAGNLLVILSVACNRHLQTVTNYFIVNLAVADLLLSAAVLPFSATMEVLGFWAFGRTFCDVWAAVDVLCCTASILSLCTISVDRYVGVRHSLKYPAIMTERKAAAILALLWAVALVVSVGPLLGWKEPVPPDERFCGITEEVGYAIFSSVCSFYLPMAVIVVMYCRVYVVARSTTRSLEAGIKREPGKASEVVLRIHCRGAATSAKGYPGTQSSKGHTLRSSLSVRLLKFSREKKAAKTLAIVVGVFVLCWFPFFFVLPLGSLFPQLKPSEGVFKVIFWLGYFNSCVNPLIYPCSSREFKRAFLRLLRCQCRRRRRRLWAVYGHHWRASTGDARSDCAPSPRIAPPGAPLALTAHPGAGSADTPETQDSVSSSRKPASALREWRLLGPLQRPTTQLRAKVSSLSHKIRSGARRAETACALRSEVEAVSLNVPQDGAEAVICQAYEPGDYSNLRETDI
T1 sequence (P43140 whole entry): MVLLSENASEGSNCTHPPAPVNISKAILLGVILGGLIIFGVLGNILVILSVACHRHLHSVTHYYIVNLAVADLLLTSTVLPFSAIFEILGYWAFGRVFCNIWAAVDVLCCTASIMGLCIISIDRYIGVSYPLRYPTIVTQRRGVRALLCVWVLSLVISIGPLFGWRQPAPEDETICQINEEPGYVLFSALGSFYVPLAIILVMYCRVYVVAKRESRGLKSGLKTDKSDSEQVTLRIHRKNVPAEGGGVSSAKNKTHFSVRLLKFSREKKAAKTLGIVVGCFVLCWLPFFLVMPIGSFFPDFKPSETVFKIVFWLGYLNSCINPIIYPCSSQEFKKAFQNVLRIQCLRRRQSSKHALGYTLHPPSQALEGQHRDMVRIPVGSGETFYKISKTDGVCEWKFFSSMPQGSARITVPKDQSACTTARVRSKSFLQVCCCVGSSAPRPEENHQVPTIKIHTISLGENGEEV
In short: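 Crude P2 membranes from male Sprague–Dawley rat brain (250–280 g), 0.2–0.3 mg protein. Radioligand 1 nM: [3H]2BFI for I2, [3H]prazosin for α1, [3H]RX821002 for α2. Non-specific binding defined by 10 µM BU224 (I2), 10 µM phenylephrine (α1) or 10 µM rauwolscine (α2). 11 concentrations from 0.01 nM to 100 µM, triplicate, 45 min at RT. Filtration and scintillation counting; Ki by Cheng–Prusoff.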

[2] = target: Nischarin (Rattus norvegicus, UniProt Q4G017); test: Displacement of [3H]clonidine from imidazoline I1 receptor in Sprague-Dawley rat kidney membranes after 45 mins by scintillation counting; format: cell membranes, Membrane
In short: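 Crude P2 membranes from male Sprague–Dawley rat kidney, 0.2–0.5 mg protein. […] Specific binding defined by 10 µM rilmenidine. 11 concentrations from 0.01 to 100 µM, 50 mM Tris-HCl pH 7.4, 45 min at RT. Filtration and scintillation counting; IC50.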

[3] = target: T2, Alpha-2A adrenergic receptor (Homo sapiens) (UniProt P08913); test: Agonist activity at human adrenoceptor alpha2A expressed in CHOK1 cells assessed as stimulation of agonist-induced [35S]GTPgammaS binding by scintillation counting assay relative to noradrenaline; format: functional, cell-based; conditions: CHO-K1
T2 sequence (whole entry): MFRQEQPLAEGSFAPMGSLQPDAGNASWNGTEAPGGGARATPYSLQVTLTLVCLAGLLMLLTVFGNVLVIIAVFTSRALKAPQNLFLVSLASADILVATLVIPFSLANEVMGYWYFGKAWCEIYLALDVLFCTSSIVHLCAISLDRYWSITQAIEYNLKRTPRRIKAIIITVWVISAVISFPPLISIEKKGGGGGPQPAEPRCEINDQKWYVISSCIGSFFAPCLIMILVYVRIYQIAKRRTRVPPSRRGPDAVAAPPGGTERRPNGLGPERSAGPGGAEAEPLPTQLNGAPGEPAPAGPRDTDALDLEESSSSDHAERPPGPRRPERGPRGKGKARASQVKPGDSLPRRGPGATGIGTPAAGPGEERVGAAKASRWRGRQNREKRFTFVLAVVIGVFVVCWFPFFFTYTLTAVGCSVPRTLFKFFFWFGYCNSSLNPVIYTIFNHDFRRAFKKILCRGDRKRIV
In short: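 Membranes from CHO-K1 cells stably expressing human α2A-adrenoceptor; 5 µg protein incubated with serial dilutions of agonist and 0.1 nM [35S]GTPγS in Tris buffer pH 7.4 with 1 µM GDP, MgCl2, NaCl, 30 min at RT. Filtered and counted by scintillation. EC50 and intrinsic activity relative to noradrenaline; means from 3 independent experiments.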

Chain of Nischarin (Q4G017 whole entry): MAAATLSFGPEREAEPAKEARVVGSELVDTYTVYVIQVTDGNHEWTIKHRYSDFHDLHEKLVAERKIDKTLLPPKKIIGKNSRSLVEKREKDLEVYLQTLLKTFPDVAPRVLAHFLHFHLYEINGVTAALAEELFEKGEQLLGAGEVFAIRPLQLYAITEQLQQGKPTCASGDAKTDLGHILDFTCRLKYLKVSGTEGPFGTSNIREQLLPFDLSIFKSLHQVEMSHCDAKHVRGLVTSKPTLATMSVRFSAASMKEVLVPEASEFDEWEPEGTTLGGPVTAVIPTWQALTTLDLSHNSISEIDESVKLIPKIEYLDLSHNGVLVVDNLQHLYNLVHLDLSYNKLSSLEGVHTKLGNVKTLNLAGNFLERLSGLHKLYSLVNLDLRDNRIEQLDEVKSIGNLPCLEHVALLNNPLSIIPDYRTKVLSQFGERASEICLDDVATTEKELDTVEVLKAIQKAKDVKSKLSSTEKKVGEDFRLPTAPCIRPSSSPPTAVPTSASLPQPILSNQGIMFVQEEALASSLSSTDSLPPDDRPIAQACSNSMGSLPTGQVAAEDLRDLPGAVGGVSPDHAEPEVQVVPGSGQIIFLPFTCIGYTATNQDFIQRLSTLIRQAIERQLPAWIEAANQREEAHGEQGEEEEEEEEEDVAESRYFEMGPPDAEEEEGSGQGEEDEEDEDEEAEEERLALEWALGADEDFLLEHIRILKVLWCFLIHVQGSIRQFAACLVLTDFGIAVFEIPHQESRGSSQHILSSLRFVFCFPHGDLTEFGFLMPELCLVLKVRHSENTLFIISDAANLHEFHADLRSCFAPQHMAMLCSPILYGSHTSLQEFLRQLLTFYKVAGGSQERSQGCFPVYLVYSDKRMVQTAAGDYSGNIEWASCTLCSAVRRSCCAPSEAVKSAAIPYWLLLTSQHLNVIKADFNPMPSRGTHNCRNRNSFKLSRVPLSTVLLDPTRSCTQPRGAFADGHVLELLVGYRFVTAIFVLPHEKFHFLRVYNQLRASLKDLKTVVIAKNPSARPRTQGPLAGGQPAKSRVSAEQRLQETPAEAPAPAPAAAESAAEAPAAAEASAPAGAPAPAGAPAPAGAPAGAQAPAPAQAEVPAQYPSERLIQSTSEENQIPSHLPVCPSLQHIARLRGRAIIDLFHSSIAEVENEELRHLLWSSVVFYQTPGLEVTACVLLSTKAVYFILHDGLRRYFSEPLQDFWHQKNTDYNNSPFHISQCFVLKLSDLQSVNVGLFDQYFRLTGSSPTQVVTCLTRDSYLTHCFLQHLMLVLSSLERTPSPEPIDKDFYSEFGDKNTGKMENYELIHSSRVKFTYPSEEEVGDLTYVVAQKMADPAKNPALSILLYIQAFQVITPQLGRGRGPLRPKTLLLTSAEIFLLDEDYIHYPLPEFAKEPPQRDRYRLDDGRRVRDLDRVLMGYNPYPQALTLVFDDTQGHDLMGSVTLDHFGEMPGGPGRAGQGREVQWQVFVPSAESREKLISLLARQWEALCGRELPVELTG

Cc1cccc2cnn(CC3=NCCN3)c12.Cl
Ki [1]: 101 nM
IC50 [2]: 96400 nM
Emax [3]: 6.3%

Cl.c1ccc2c(c1)cnn2CC1=NCCN1
Ki [1]: 272 nM
IC50 [2]: 19400 nM
Emax [3]: 6.3%

Cl.Clc1cccc2cnn(CC3=NCCN3)c12
Ki [1]: 14.1 nM
IC50 [2]: 856 nM
Emax [3]: 7.4%
